Data published in ChEMBL document CHEMBL3352234, “Discovery of furan-2-carbohydrazides as orally active glucagon receptor antagonists” (Bioorg Med Chem Lett, 2014).
Activity calls are given as the source filed them. No cut-off for these calls is given here.

Tests used:
Glucagon receptor [1] = molecular target: T1, Glucagon receptor (Rattus norvegicus, UniProt P30082); test: Displacement of [125I]glucagon from glucagon receptor in rat hepatocyte membranes after 30 mins by gamma-counting; format: cell membranes
Outline: (§1)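 Rat liver was homogenized in 20 volumes of 50 mM Tris–HCl (pH 7.2) and the membrane pellet collected by two 30,000g spins of 15 min each. Membranes were resuspended in Tris–HCl pH 7.2 with 1 mg/mL BSA and 0.1 mg/mL bacitracin. Incubation was with [125I]glucagon (final 50 pM) at 25 °C for 30 min, then filtration onto PEI-treated GF/C filters and gamma counting. Inhibition is relative to binding without compound, after subtracting nonspecific binding with excess glucagon. Run in duplicate.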

[2] = molecular target: Glucagon receptor (Rattus norvegicus) (UniProt P30082); test: Displacement of [125I]glucagon from glucagon receptor in rat hepatocyte membranes at 10 uM after 30 mins by gamma-counting; format: cell membranes; outline: as §1
[3] = Inhibition of glucagon-induced glucagon receptor-mediated cAMP production in dog hepatocytes after 15 mins by cAMP dynamic2 assay; format: cell-based; details: Canis lupus familiaris, Hepatocyte, 0.25 h
Outline: (§2)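 Hepatocytes were suspended in HCM medium, seeded on collagen-coated wells and incubated for 5 h. Compound in DMEM with 20 mM HEPES, 0.1% BSA and 0.5 mM IBMX was preincubated for 15 min at room temperature. Glucagon was then added for 5 min at room temperature. Cells were lysed with 0.5 M HCl for 10 min and neutralized with Tris–HCl pH 8.0. Supernatant cAMP was quantified with the cAMP dynamic2 kit.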

Rattus norvegicus [4] = test: Volume of distribution at steady state in rat at 1 mg/kg, iv; format: ADME, organism-based; set-up: dose 1 mg/kg, route intravenous; details: in vivo
[5] = molecular target: Glucagon-like peptide 1 receptor (Homo sapiens, UniProt P43220); test: Inhibition of GLP-1R (unknown origin)
Glucagon receptor [6] = molecular target: T1, Glucagon receptor; test: Inhibition of glucagon-induced glucagon receptor-mediated cAMP production in rat hepatocytes after 15 mins by cAMP dynamic2 assay; format: functional, cell-based, Hepatocyte; outline: as §2
Rattus norvegicus [7] = test: Inhibition of glucagon-induced glucose elevation in rat at 30 mg/kg, po administered 30 mins prior challenge measured up to 6 hrs; format: functional, organism-based; set-up: dose 30 mg/kg
Outline: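 Normal rats were dosed orally 30 min before an intravenous glucagon challenge, with blood sampled afterwards for glucose. Values are mean ± SEM, n = 6 per group; Dunnett multiple comparison test.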

[8] = Inhibition of sodium channel site 2 (unknown origin); set-up: species or system Homo sapiens
[9] = molecular target: Voltage-gated inwardly rectifying potassium channel KCNH2 (Homo sapiens, UniProt Q12809); test: Inhibition of human ERG
Rattus norvegicus [10] = test: Half life in rat at 1 mg/kg, iv; format: ADME, organism-based; set-up: dose 1 mg/kg, route intravenous; details: in vivo
[11] = Oral bioavailability in rat at 1 mg/kg; format: ADME, organism-based; details: in vivo
Rattus norvegicus [12] = test: Inhibition of glucagon-induced glucose elevation in normal rat at 30 mg/kg, po administered 30 mins prior challenge measured up to 6 hrs
[13] = Cmax in rat at 1 mg/kg, po; format: ADME, organism-based; set-up: dose 1 mg/kg, route oral; details: in vivo
Glucagon receptor [14] = molecular target: Glucagon receptor (Homo sapiens, UniProt P47871); test: Inhibition of glucagon-induced glucagon receptor-mediated cAMP production in human hepatocytes after 15 mins by cAMP dynamic2 assay; format: functional, cell-based, Hepatocyte; outline: as §2
[15] = Half life in rat at 1 mg/kg, po; format: ADME, organism-based; set-up: dose 1 mg/kg, route oral; details: in vivo

Sequence of Glucagon receptor (Rattus norvegicus) (P30082 whole entry): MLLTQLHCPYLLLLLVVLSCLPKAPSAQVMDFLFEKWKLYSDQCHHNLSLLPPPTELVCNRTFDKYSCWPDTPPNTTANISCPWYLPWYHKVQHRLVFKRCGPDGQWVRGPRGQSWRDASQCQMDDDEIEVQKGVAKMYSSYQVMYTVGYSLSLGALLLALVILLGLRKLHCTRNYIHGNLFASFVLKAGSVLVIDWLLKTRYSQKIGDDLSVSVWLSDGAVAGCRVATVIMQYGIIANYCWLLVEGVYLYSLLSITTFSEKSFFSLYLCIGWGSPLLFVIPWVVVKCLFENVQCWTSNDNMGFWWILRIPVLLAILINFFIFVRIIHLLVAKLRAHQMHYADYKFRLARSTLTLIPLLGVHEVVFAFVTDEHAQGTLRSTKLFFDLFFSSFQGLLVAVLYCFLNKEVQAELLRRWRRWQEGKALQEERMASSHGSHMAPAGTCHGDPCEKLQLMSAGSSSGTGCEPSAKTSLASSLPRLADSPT
T1 sequence (P30082 whole entry): as above
Sequence of Glucagon receptor (Homo sapiens, UniProt P47871) (P47871 whole entry): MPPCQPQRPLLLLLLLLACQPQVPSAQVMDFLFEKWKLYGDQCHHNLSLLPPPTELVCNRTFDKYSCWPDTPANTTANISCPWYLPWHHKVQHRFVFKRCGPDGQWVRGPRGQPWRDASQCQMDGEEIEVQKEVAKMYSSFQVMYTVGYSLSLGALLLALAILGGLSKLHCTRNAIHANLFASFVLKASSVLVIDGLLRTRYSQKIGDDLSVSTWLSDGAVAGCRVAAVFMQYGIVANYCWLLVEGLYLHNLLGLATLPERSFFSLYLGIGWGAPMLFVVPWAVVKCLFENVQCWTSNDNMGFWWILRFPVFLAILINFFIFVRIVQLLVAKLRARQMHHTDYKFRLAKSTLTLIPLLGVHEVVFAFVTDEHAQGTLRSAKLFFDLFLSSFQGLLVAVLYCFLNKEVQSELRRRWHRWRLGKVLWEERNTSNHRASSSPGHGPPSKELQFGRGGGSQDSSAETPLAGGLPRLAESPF
Sequence of Voltage-gated inwardly rectifying potassium channel KCNH2 (Q12809 whole entry): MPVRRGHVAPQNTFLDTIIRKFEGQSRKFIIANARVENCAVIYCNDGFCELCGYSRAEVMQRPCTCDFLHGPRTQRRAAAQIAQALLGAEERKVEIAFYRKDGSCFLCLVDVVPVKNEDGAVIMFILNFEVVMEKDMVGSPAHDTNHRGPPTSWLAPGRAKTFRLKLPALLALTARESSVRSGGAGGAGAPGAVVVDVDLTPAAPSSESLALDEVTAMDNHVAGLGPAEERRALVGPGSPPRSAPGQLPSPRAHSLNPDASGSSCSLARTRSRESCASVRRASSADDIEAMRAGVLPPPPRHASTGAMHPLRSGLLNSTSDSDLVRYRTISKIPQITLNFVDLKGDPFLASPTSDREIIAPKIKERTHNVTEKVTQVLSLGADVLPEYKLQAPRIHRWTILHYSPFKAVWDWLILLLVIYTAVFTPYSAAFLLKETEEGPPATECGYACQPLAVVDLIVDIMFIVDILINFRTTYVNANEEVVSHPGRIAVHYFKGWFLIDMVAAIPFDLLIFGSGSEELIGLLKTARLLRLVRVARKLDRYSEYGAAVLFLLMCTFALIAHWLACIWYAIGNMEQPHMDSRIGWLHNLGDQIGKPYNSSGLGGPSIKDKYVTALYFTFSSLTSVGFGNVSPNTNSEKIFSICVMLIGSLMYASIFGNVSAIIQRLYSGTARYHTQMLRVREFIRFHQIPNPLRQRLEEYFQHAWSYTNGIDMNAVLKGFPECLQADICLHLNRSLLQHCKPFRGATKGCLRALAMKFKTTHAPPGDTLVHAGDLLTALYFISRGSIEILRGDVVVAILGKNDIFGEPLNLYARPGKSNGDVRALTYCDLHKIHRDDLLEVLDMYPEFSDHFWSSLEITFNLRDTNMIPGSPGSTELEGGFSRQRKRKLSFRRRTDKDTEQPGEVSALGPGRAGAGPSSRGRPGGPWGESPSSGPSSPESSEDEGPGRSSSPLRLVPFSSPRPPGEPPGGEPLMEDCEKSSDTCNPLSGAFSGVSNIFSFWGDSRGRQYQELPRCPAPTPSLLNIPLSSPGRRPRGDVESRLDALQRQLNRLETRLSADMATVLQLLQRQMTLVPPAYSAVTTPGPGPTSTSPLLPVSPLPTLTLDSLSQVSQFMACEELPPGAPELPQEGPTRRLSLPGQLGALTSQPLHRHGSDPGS
Sequence of Glucagon-like peptide 1 receptor (P43220 whole entry): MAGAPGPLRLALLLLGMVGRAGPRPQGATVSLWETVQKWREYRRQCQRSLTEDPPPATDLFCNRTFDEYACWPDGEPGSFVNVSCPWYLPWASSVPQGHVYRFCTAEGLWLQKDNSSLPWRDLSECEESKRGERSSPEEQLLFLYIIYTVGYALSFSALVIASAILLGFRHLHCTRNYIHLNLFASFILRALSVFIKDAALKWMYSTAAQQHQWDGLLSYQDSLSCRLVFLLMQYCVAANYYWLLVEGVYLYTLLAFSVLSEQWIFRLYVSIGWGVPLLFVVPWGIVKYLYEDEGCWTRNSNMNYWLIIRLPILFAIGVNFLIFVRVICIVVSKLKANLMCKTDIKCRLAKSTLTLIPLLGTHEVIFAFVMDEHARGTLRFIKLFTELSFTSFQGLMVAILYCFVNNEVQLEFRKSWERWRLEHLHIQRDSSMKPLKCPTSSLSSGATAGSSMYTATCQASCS

SMILES	IC50 (Glucagon receptor [1]) [µM]	inhibition [2]	also measured
COc1ccc(C(=O)NNC(=O)c2occ(-c3ccccc3)c2-c2ccccc2)cc1	–	inactive	–
O=C(NNC(=O)c1cc(-c2ccccc2)co1)c1ccoc1	–	6%	–
O=C(NNC(=O)c1occ(-c2ccccc2)c1-c1ccccc1)c1ccoc1	–	73%	–
O=C(NNC(=O)c1occ(-c2ccccc2)c1-c1ccccc1)c1ccco1	–	50%	–
O=C(NNC(=O)c1occ(-c2ccccc2)c1-c1ccccc1)c1ccccc1	–	42%	–
O=C(NNC(=O)c1occ(-c2ccccc2)c1-c1ccccc1)c1ccc(O)nc1	0.97	–	–
CCCCCc1ccc(-c2ccoc2C(=O)NNC(=O)c2ccc(O)c([N+](=O)[O-])c2)cc1	–	–	IC50 [3]: 0.183 µM; Vdss (Rattus norvegicus [4]): 0.59 L/kg; IC50 [5]: > 1 µM; IC50 (Glucagon receptor [6]): 0.0053 µM; inhibition (Rattus norvegicus [7]): Active; IC50 [8]: > 1 µM; IC50 [9]: > 1 µM; t1/2 (Rattus norvegicus [10]): 5.9 h; bioavailability [11]: 37%; inhibition (Rattus norvegicus [12]): Active; Cmax [13]: 0.411 µg/mL; IC50 (Glucagon receptor [14]): 0.292 µM; half-life [15]: 6.1 h
O=C(NNC(=O)c1occ(-c2ccccc2)c1-c1ccccc1)c1ccc(O)c(-c2ccccc2)c1	> 10	–	–
O=C(NNC(=O)c1occ(-c2ccccc2)c1-c1ccccc1)c1ccc(O)cc1	9.5	65%	–
O=C(O)c1ccc(C(=O)NNC(=O)c2occ(-c3ccccc3)c2-c2ccccc2)cc1	–	61%	–
O=C(NNC(=O)c1occ(-c2ccccc2)c1-c1ccccc1)c1cccc(O)c1	–	21%	–

The next lines start with results.

IC50 (Glucagon receptor [1]) [µM]	inhibition [2]	SMILES	also measured
0.27	–	O=C(NNC(=O)c1occ(-c2ccccc2)c1-c1ccccc1)c1ccc(O)c(Br)c1	–
9.5	–	COc1cc(C(=O)NNC(=O)c2occ(-c3ccccc3)c2-c2ccccc2)ccc1O	–
1.4	–	O=C(NNC(=O)c1occ(-c2ccccc2)c1-c1ccccc1)c1ccc(O)c(F)c1	–
0.087	–	O=C(NNC(=O)c1occ(-c2ccccc2)c1-c1ccccc1)c1ccc(O)c([N+](=O)[O-])c1	–
0.43	–	O=C(NNC(=O)c1occ(-c2ccccc2)c1-c1ccccc1)c1ccc(O)c(Cl)c1	–
–	57%	O=C(NNC(=O)c1occ(-c2ccccc2)c1-c1ccccc1)c1ccc(O)c(O)c1	–
